In ChEMBL document CHEMBL1641461, “Azaindoles as potent CRTH2 receptor antagonists” (Bioorg Med Chem Lett, 2011):

What was measured:
[1] = molecular target: T1, Prostaglandin D2 receptor 2 (Homo sapiens, UniProt Q9Y5Y4); assay: Displacement of radioligand from human CRTH2 expressed in HEK293 cells by competitive binding assay; format: cell-based
T1 sequence (Q9Y5Y4 whole entry): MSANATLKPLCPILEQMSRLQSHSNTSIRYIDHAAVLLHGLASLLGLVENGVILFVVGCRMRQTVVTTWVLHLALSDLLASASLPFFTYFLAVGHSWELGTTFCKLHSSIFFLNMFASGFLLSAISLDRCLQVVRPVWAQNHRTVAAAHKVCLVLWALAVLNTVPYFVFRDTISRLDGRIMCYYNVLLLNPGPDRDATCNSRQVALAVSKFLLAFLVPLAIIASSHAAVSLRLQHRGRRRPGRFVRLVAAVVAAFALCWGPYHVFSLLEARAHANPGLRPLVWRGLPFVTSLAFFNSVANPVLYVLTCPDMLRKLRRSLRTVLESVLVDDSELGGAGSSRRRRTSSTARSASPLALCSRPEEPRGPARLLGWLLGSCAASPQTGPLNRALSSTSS
Procedure, shortened: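 Radioligand competition binding on membranes from HEK293 (EBNA) cells stably expressing hCRTH2, in 10 mM HEPES/KOH. Mean of two or more experiments.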

[2] = molecular target: T2, Prostaglandin D2 receptor (Homo sapiens, UniProt Q13258); assay: Displacement of radioligand from prostanoid DP receptor expressed in HEK293 cells by competitive binding assay; format: cell-based
T2 sequence (Q13258 whole entry): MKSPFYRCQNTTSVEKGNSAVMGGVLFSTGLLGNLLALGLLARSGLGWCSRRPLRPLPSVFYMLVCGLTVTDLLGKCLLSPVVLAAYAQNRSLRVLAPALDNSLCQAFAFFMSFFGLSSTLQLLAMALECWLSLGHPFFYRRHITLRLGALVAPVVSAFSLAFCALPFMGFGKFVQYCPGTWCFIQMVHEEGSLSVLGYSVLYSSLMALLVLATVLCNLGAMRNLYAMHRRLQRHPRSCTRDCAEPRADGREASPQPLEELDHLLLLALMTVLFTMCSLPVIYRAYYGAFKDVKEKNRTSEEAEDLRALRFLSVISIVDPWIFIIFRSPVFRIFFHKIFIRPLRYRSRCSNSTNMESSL

Thromboxane A2 receptor = molecular target: T3, Thromboxane A2 receptor (Homo sapiens, UniProt P21731); assay: Displacement of radioligand from prostanoid TP receptor expressed in HEK293 cells by competitive binding assay; format: cell-based
T3 sequence (P21731 whole entry): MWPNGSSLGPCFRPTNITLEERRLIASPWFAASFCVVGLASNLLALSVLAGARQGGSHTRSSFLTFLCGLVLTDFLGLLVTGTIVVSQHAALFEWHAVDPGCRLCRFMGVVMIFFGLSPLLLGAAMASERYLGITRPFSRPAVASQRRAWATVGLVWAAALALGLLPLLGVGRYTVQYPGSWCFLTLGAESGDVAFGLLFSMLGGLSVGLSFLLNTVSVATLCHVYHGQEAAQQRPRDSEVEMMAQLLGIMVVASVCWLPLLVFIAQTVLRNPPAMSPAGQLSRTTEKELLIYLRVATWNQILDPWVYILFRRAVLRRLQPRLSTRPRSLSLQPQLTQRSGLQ

[3] = molecular target: T1, Prostaglandin D2 receptor 2; assay: Antagonist activity at human CRTH2 expressed in HEK293 cells assessed as inhibition of forskolin-induced increase intracellular [125I]cAMP level by scintillation proximity assay; format: functional, cell-based
Procedure, shortened: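 Intracellular cAMP measured by ¹²⁵I-cAMP scintillation proximity assay in Hank's balanced salt solution with 25 mM HEPES and forskolin. Values are the mean of two or more experiments.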

[4] = Bioavailability in Sprague-Dawley rat at 5 mg/kg, po and 1 mg/kg, iv; format: ADME, organism-based; conditions: in vivo
Procedure, shortened: (§1)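 Rats dosed PO at 5 mg/kg (5 mL/kg) in 0.5% methocel and IV at 1 mg/kg (1 mL/kg) in 60% PEG 200; n = 2.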

[5] = Clearance in Sprague-Dawley rat at 5 mg/kg, po and 1 mg/kg, iv; format: ADME, organism-based; conditions: in vivo; procedure, shortened: as §1
[6] = Volume of distribution in Sprague-Dawley rat at 5 mg/kg, po and 1 mg/kg, iv; format: ADME, organism-based; conditions: in vivo; procedure, shortened: as §1
[7] = Half life in Sprague-Dawley rat at 5 mg/kg, po and 1 mg/kg, iv; format: ADME, organism-based; conditions: in vivo; procedure, shortened: as §1
Rattus norvegicus = assay: (§2) Bioavailability in Sprague-Dawley rat at 1 mg/kg, iv; format: ADME, organism-based; conditions: in vivo
Cytochrome P450 2C9 = Cytochrome P450 2C9 (Homo sapiens, UniProt P11712); assay: Inhibition of CYP2C9; format: ADME
Sequence of Cytochrome P450 2C9 (P11712 whole entry): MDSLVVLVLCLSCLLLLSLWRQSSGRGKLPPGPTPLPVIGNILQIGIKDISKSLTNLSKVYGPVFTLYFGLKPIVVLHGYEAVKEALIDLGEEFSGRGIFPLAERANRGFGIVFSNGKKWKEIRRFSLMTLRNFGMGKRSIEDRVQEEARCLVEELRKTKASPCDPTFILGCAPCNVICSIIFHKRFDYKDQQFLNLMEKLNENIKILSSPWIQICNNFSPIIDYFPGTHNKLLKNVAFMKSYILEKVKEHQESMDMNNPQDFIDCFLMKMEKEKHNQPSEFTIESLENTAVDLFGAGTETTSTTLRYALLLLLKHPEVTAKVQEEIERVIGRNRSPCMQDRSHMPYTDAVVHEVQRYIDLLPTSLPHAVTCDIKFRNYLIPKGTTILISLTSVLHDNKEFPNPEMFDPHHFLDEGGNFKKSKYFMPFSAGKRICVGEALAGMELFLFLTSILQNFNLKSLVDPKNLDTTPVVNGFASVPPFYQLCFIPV
Procedure, shortened: (§3)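 CYP2C9 and CYP3A4 inhibition IC50 values, averaged over at least two experiments.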

Cytochrome P450 3A4 = Cytochrome P450 3A4 (Homo sapiens, UniProt P08684); assay: Inhibition of CYP3A4; format: ADME; procedure, shortened: as §3
Sequence of Cytochrome P450 3A4 (P08684 whole entry): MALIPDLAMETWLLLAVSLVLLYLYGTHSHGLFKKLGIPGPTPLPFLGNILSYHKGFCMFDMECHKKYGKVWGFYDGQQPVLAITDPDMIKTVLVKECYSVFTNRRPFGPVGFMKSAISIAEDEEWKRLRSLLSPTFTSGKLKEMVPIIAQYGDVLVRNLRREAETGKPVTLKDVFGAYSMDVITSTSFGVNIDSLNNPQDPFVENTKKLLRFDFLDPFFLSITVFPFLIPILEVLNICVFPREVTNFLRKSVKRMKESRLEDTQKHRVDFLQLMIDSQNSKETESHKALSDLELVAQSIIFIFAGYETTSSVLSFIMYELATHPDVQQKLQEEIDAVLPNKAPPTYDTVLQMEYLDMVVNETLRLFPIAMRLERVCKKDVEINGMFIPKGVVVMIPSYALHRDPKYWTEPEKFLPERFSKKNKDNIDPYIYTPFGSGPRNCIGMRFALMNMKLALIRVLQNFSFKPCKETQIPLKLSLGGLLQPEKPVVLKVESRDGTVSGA

[8] = as §2; format: ADME, organism-based; conditions: Sprague-Dawley, in vivo

Row | SMILES | Ki [1] | Ki [2] | Ki (Thromboxane A2 receptor) | IC50 [3] | bioavailability [4] | clearance [5] | Vd [6] | half-life [7] | F (Rattus norvegicus) | IC50 (Cytochrome P450 2C9) | IC50 (Cytochrome P450 3A4) | bioavailability [8]
1 | CN([C@@H]1CCc2c(CC(=O)O)c3ncccc3n2C1)S(=O)(=O)c1ccc(F)cc1 | 7190 nM | > 1300 nM | > 7000 nM | – | – | – | – | – | – | – | – | –
2 | CN([C@@H]1CCc2c(CC(=O)O)c3cnccc3n2C1)S(=O)(=O)c1ccc(F)cc1 | 6720 nM | > 3400 nM | > 6800 nM | – | – | – | – | – | – | – | – | –
3 | C[C@H](C(=O)N(C)[C@@H]1CCc2c(CC(=O)O)c3cccnc3n2C1)c1ccc(F)cc1 | 21.1 nM | > 12000 nM | > 22000 nM | 73.8 nM | – | – | – | – | – | – | – | –
4 | CN([C@@H]1CCc2c(CC(=O)O)c3ccc(Cl)nc3n2C1)S(=O)(=O)c1ccc(F)cc1 | 1.8 nM | > 18000 nM | > 27000 nM | 3.2 nM | – | – | – | – | – | – | – | –
5 | CN([C@@H]1CCc2c(CC(=O)O)c3ccc(-c4ccc(F)cc4)nc3n2C1)S(=O)(=O)c1ccc(F)cc1 | 1.9 nM | > 3800 nM | > 1000 nM | 3.6 nM | – | – | – | – | – | – | – | –
6 | CN([C@@H]1CCc2c(CC(=O)O)c3ccncc3n2C1)S(=O)(=O)c1ccc(F)cc1 | 139 nM | > 12000 nM | > 22000 nM | 351 nM | – | – | – | – | – | – | – | –
7 | CN(C(=O)C(C)(C)c1ccc(F)cc1)[C@@H]1CCc2c(CC(=O)O)c3cccnc3n2C1 | 4.7 nM | > 10000 nM | > 21000 nM | 3.5 nM | – | 21 mL/min/kg | 1.54 L/kg | 1.9 h | 156% | – | – | –
8 | CN([C@@H]1CCc2c(CC(=O)O)c3cccnc3n2C1)S(=O)(=O)c1ccc(F)cc1 | 3.3 nM | > 47000 nM | > 22000 nM | 3.4 nM | 50% | 0.4 mL/min/kg | 0.23 L/kg | 7.5 h | – | > 50000 nM | > 50000 nM | –
9 | CN([C@@H]1CCc2c(CC(=O)O)c3ccccc3n2C1)S(=O)(=O)c1ccc(F)cc1 [MK-7246] | – | – | – | – | – | 3.9 mL/min/kg | 1.15 L/kg | 4.1 h | – | – | – | 138%
10 | C[C@@H](C(=O)N(C)[C@@H]1CCc2c(CC(=O)O)c3cccnc3n2C1)c1ccc(F)cc1 | 3.4 nM | > 38000 nM | > 71000 nM | 5.7 nM | 84% | 3.6 mL/min/kg | 0.67 L/kg | 4 h | – | > 50000 nM | > 50000 nM | –

Next, values leading:

Row | Ki [1] | Ki [2] | Ki (Thromboxane A2 receptor) | IC50 [3] | bioavailability [4] | clearance [5] | Vd [6] | half-life [7] | F (Rattus norvegicus) | IC50 (Cytochrome P450 2C9) | IC50 (Cytochrome P450 3A4) | bioavailability [8] | SMILES
11 | 3.9 nM | > 4000 nM | > 7200 nM | 4.5 nM | 38% | 18 mL/min/kg | 1.72 L/kg | 11.6 h | – | – | – | – | CN(C(=O)C1(c2ccc(F)cc2)CCCC1)[C@@H]1CCc2c(CC(=O)O)c3cccnc3n2C1
12 | 11.5 nM | > 4000 nM | > 7200 nM | 7 nM | – | – | – | – | – | – | – | – | CN(C(=O)C1(c2ccc(F)cc2)CCOCC1)[C@@H]1CCc2c(CC(=O)O)c3cccnc3n2C1
13 | 3.4 nM | > 4000 nM | > 7200 nM | 4.7 nM | 20% | 28 mL/min/kg | 4.58 L/kg | 2.1 h | – | – | – | – | CN(C(=O)C1(c2ccc(F)cc2)CCC1)[C@@H]1CCc2c(CC(=O)O)c3cccnc3n2C1
14 | 5.1 nM | > 4000 nM | > 7200 nM | 4.4 nM | – | – | – | – | – | – | – | – | CN(C(=O)C1(c2ccc(F)cc2)CC1(C)C)[C@@H]1CCc2c(CC(=O)O)c3cccnc3n2C1 (stereo partly specified)
15 | 3.6 nM | > 3700 nM | > 6800 nM | 7.5 nM | 63% | 12 mL/min/kg | 2.2 L/kg | 3.1 h | – | – | – | – | CN(C(=O)C1(c2ccc(F)cc2)CC1)[C@@H]1CCc2c(CC(=O)O)c3cccnc3n2C1
